Assay results as given in PubChem BioAssay.
Unmarked numbers belong to inactive results. Records with an inconclusive call do not appear. The source made the active and inactive calls.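 Rule for the calls, unless noted: active = growth inhibition above 25% in both replicates, a cutoff set 3 SD above the mean; inconclusive = above 25% in only one replicate; inactive = the rest.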

Key:
[1] = OD615 S. cerevisiae growth inhibition, permissive medium, pilot counter-assay, permissive growth control for S. cerevisiae lifespan shortening project (AID 705); conditions: OD615, 24 h, at 10 µM, hits give high values
Outline: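 System – S. cerevisiae with engineered DeaD lifespan system · Buffer or medium – SC raffinose/galactose permissive medium · Schedule – cells pre-grown 4 h, then 24 h compound exposure, 30 °C humidified · Technique – culture turbidity as optical density at 615 nm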

[2] = Restrictive medium S. cerevisiae growth inhibition, OD615, pilot screen of yeast lifespan reduction project, restrictive growth control (AID 706;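 active = growth inhibition above a set limit, 3 SD over mean compound inhibition, in both replicates, cut at about 43% in these data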;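 note: modified DeaD lifespan yeast strain shifted to restrictive glucose medium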); conditions: OD615, 48 h, at 10 µM, hits give high values
Outline: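 Material: engineered S. cerevisiae DeaD strain / Medium: glucose-based CSMM-D restrictive medium / Compound: single dose of 10 µM compound final, 0.25% DMSO / Timing: 4 h pre-incubation, 48 h exposure at 30 °C / Technique: OD615 absorbance reading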

[3] = viability gain of MRP-1-high H69AR cells under doxorubicin, pilot screen, MRP-1 activator project, CellTiter-Glo, duplicate (AID 807;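 active = viability increase at or above a cutoff of the median across tested compounds plus 3 SD, cut at about 8.5% in these data, passing the limit was not always enough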;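 note: compound pretreatment 18-22 h then 72 h combined with doxorubicin; 0% = doxorubicin alone and 100% = vehicle without doxorubicin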); conditions: H69AR viability with doxorubicin, CellTiter-Glo luminescence; at 10 µM; hits give high values
[4] = growth suppression of beta-catenin knockout HCT116, pilot screen, human colon tumor cells (AID 823;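 active = cell viability at or below a set limit in both duplicate runs, the limit being the all-compound median minus 4 SD, cut at about 23% in these data, passing the limit was not always enough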;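 note: 0% = wells killed by 20 µM Hyamine and 100% = untreated DMSO cell wells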); conditions: CellTiter-Glo, 60 h, at 10 µM, hits give low values
[5] = growth suppression of PTEN-deleted HCT116, pilot screen, cell-based, HCT116 clonal line, CellTiter-Glo (AID 824;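 active = viability at or below 27.92% in each of two runs, the all-compound median minus 4 SD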;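 note: 0% = 20 µM Hyamine control and 100% = vehicle cell control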); conditions: 60 h, at 10 µM, hits give low values
[6] = inhibitors of the yeast RAM network, pilot screen, dse1pr::URA3 reporter, 5-FOA selection (AID 869;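 active = inhibition over a set limit, the all-compound mean plus 3 SD, in both replicate runs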;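 note: 0% = DMSO wells with no growth and 100% = 10 µM 1-NA-PP1 with full growth; RAM network block rescues cells from 5-FOA so hits raise OD615 growth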); conditions: S. cerevisiae dse1pr::URA3 5-FOA growth, OD615, 2 d; at 10 µM; hits give high values; strain carries analog-sensitive mutant Cbk1 kinase
[7] = RAM signaling pathway blockade in yeast – S. cerevisiae, Pdr1DBD-CYC8 efflux-inhibited sensitized strain, primary screen (AID 1298;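 active = RAM network inhibition above 8.4% in each of two replicates, 3 SD over the compound average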;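 note: 0% = DMSO untreated cells without growth and 100% = 10 µM 1-NA-PP1 full growth; higher means more yeast growth rescued from 5-FOA killing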); conditions: S. cerevisiae cbk1-as DSE1-URA3 strain, 5-FOA growth OD615, 2 d; at 50 µM; hits give high values

| Structure (SMILES) | growth inhibition [1] | growth inhibition [2] | viability increase [3] | viability [4] | viability [5] | inhibition [6] | RAM network inhibition [7] |
| --- | --- | --- | --- | --- | --- | --- | --- |
| Cn1nnnc1P(=O)(c1ccccc1)c1ccccc1 | 0.165% | 0.5% | 0.85% | 103% | 102% | 0.995% | 1.32% |
| Cc1cc(Nc2ccc(F)cc2F)n2ncnc2n1 | -1.61% | 6.47% | -1.6% | 96.5% | 97.8% | 1.35% | 1.04% |
| COc1cc2c(cc1OC)CN(C(=O)C(C)(C)C)CC2 | -8.97% | -7.4% | 0.45% | 105% | 96.7% | -0.13% | -0.98% |
| Cc1cc(Nc2ccc(F)cc2C)n2ncnc2n1 | -3.29% | -0.445% | 0.05% | 108% | 101% | 1.8% | 5.54% |
| O=C1c2ccccc2-c2ncnc3c(N4CCOCC4)cc(N4CCOCC4)c1c23 | -12.8% | -3.37% | -7.53% | 79.2% | 80.9% | -0.74% | -1.52% |
| COc1ccc(OC)c2[nH]c(=O)c(CCNC(=O)C(C)(C)C)cc12 | -5.16% | -4.56% | 1.19% | 105% | 102% | 0.23% | 0.89% |
| COCCn1c(SCC(=O)NCC2CCCO2)nc2c(c1=O)SC(C)C2 (configuration not stated) | -7.14% | -0.265% | -0.65% | 110% | 109% | 1.19% | 3.08% |
| CC(C)NC(=O)c1cc2c(-c3ccc(Cl)cc3)nn(C)c2s1 | -10.4% | 3.42% | -6.18% | 74.5% | 76.8% | 3.84% | 4.3% |
| N#Cc1c2n(c3c(=O)n(CC(=O)c4ccc(Br)cc4)cnc13)CCCC2 | -18.3% | -5.47% | -0.17% | 86.1% | 86% | 0.885% | 2.03% |
| CCCSc1nnc2nc(C)cc(C)n12 | -2.7% | 1.39% | -0.95% | 103% | 101% | 2% | -0.46% |
| CCNc1nc(NCC)nc(-n2nc(C)cc2C)n1 | 4.27% | 4.28% | -0.22% | 100% | 103% | 0.2% | 0.75% |
| CC(=O)Oc1c2occc2cc2ccc(=O)oc12 | -10.4% | -1.74% | -2.14% | 92.7% | 90.5% | 0.425% | -1.95% |
| CC(=O)Oc1ccc(N2C(=O)CC(N3CCOCC3)C2=O)cc1 (configuration not stated) | 2.42% | 15% | -0.57% | 103% | 99.9% | 0.405% | 0.46% |
| Fc1ccc(-n2[nH]nnc2=S)cc1N1CCCC1 | -3.75% | 3.59% | -1.28% | 104% | 99.6% | -0.32% | -2.49% |
| CCOc1ccccc1N1CCN(S(=O)(=O)CC)CC1 | -0.885% | 4.05% | -1.83% | 94.9% | 97.6% | 0.455% | 6.05% |
| CCOc1ccccc1N1C(=O)CC(Nc2ccc(N3CCOCC3)cc2)C1=O (configuration not stated) | -0.205% | 7.53% | -2.65% | 101% | 101% | 1.6% | 5.11% |
| CCn1cc(C(=O)NC2CCCCCC2)c(=O)c2cc(S(=O)(=O)N3CCCCC3)ccc21 | -3.87% | -20.1% | -8.11% | 72.2% | 69.8% | 0.625% | 2.45% |
| CCOC(=O)N1CCN(C(=O)CS(=O)Cc2nc(-c3ccc(C)cc3)oc2C)CC1 (configuration not stated) | -5.11% | 7.44% | -1.59% | 89.3% | 92.1% | 1.68% | 7.07% |

| Structure (SMILES) | growth inhibition [1] | growth inhibition [2] | viability increase [3] | viability [4] | viability [5] | inhibition [6] | RAM network inhibition [7] |
| --- | --- | --- | --- | --- | --- | --- | --- |
| CCn1cc(Br)c(C(=O)Nc2ccc(F)c(Cl)c2)n1 | 0.5% | -5.7% | -3.96% | 84.1% | 80.6% | -0.565% | -0.16% |
| O=C(Nc1scc(-c2cccs2)c1C(=O)O)c1cccs1 | -11.8% | -9.07% | 3.64% | 103% | 105% | 1.41% | 0.42% |
| CS(=O)(=O)c1ccc2nc(NC(=O)C3CCCCC3)sc2c1 | -0.52% | -7.79% | -7.36% | 72.2% | 77.3% | 0.96% | 0.41% |
| COc1ccc(-c2nc(=S)[nH][nH]2)cc1 | -5.89% | -17% | -1.62% | 99% | 89% | 1.53% | 5.26% |
| OCCNCCCCCOc1ccc(F)cc1 | -1.2% | -16.2% | -1.34% | 96.2% | 94.5% | 2.19% | 0.69% |
| Cn1nc(-c2ccc(Cl)cc2)c2cc(C(=O)NCc3ccco3)sc21 | -1.08% | -3.58% | -7.27% | 59.6% | 47% | 2.54% | 5.89% |
| O=C(O)Cc1ccc(NC(=O)C2CC=CCC2C(=O)O)cc1 (configuration not stated) | -7.36% | 1.55% | 1.02% | 102% | 104% | 3.26% | 8.93% |
| O=C(C1CCN(S(=O)(=O)c2cccc3cccnc23)CC1)N1CC=C(c2ccccc2)CC1 | 6.34% | 9.98% | -2.61% | 79.9% | 83% | 1.93% | 2.07% |
| NS(=O)(=O)c1ccc(CNC(=O)NC2(c3ccccc3)CC2)cc1 | -14.6% | -6.6% | -2.9% | 102% | 87.2% | 1.08% | 3.05% |
| N#CC1=C(N)Oc2c(sc3ccccc23)C1c1ccco1 (configuration not stated) | -25.7% | -4.08% | -4.53% | 63.3% | 65.2% | 1.22% | -0.62% |
| CCOCCn1c(SCc2cccc(C)c2)nc2c1c(=O)[nH]c(=O)n2C | -7.34% | 10% | -5.79% | 98% | 87.4% | 0.905% | 2.37% |
| O=C1C2C3C=CC(CO)(O3)C2C(=O)N1c1ccccc1-c1ccccc1 (configuration not stated) | 97.3% (active) | 100% (active) | -4.39% | 93.7% | 92% | 0.13% | -1.89% |
| O=C(Cc1cc(=O)[nH]c(=O)[nH]1)NCCN1CCOCC1 | 4.2% | 10.4% | 1.08% | 102% | 98.6% | 0.35% | 5.04% |
| CCSc1nnc(NC(=O)CSc2nc3c(c(=O)n2-c2ccccc2)SCC3)s1 | -6.26% | -2.77% | -1.11% | 100% | 103% | 2.82% | 4.35% |
| Cc1sc2nc(SCC(=O)N(CCO)CCO)n(C3CCCCC3)c(=O)c2c1C | -10.3% | 0.44% | -2.54% | 99% | 104% | 2.33% | 10.7% |
| COC(=O)Cn1c(=NC(=O)C2CC2)sc2c(C)cc(C)cc21 | -12.3% | -19% | -2.07% | 92.9% | 91.4% | 0.27% | 4.34% |
| O=C(Cn1c(=O)oc2cc(S(=O)(=O)N3CCc4ccccc43)ccc21)N1CCCCC1 | -2.98% | -7.46% | -2.88% | 98.1% | 80.5% | -0.125% | 2.79% |
| CCn1c(C(C)NC(=O)Cc2ccccc2)nc2ccccc21 (configuration not stated) | -12.2% | -17.6% | -1.21% | 99.6% | 96% | 1.83% | 4.91% |
